What all share (assay type): functional
Common to all, as to settings: read-out: ED50 (the source's name)

The test system of one test is MOLT-4. The test is described as follows: Cytotoxicity against human MOLT4 cells by Alamar blue assay. Put shortly:
(§1)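 Cell lines from ATCC. Growth inhibition measured by Alamar Blue read-out. ED50 reported as mean ± SEM of triplicate determinations; inactivity cutoff set at ED50 > 10 μM. 5-Fluorouracil run as positive control.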

The test system of a further test is HT-29. The test is described as follows: Cytotoxicity against human HT-29 cells by Alamar blue assay. The method, boiled down: as §1
A general note: The colour change of resazurin is a common sign of viable cells or microbes.

A further test relates to P388. Nature of the test: Cytotoxicity against mouse P388 cells by Alamar blue assay. Put shortly:
as §1

In the next test the test system is K562. The test is described as follows: Cytotoxicity against human K562 cells by Alamar blue assay. The method, boiled down: as §1

With `C[C@H]1[C@H]2[C@H](C[C@H]3[C@@H]4CCC5=CC(=O)C=C[C@]5(C)[C@H]4CC[C@]23C)O[C@@]2(OC(=O)[C@@H](C)[C@H]2C)[C@H]1O`, the EC50 with MOLT-4 came out at 9.9 µM; in the test on HT-29, 7.5 µM.

As for `C[C@@H]1[C@H]([C@H]2OC(=O)[C@H](C)[C@H]2C)O[C@H]2C[C@H]3[C@@H]4CCC5=CC(=O)C=C[C@]5(C)[C@H]4CC[C@]3(C)[C@@H]12`, the results for the EC50 in the test on MOLT-4, with HT-29 and in the test with P388 were 4.8 µM, 4.8 µM and 9.1 µM, respectively.

`C[C@@H]1[C@H]([C@H]2OC(=O)[C@@H](C)[C@H]2C)O[C@H]2C[C@H]3[C@@H]4CCC5=CC(=O)C=C[C@]5(C)[C@H]4CC[C@]3(C)[C@@H]12`: the EC50 with K562 is 8.7 µM.

For the compound `O=c1[nH]cc(F)c(=O)[nH]1` [FLUOROURACIL], the EC50 in the test with MOLT-4 came out at 7.7 µM; with HT-29, 7.7 µM; in the test on K562, 21 µM; with P388, 6.2 µM.

The record behind these values is ChEMBL document CHEMBL2429784, “Withanolide-based steroids from the cultured soft coral Sinularia brassica” (2013).
